Published values from different studies.
Each line is one published result; the experiments were not run side by side. pEC50, pIC50: −log10 of the molar value. In brackets after ≈: the same amount, converted by molar mass.

SMILES	tested on	test	test system	conditions	measurement	value
Cc1c(F)cccc1NC(=N)CC(O)c1cc2c(F)cc(F)cc2c2cc(C(F)(F)F)ccc12 (stereo not shown)	HepG2	cell growth or viability, neutral red		24 h	pIC50	4.95
NC(=S)c1cncc(Cn2c(=S)[nH]c3ccc(Cl)cc3c2=O)c1	Mycobacterium tuberculosis	microbial growth	H37RV		MIC90	> 100 µM
COc1ccc(-c2cc(C(F)(F)F)c3c(N)c(C(=O)Nc4c(C)cccc4C)sc3n2)cc1	HepG2	cell growth or viability		72 h	pIC50	< 4.00
c1ccc(CCOc2cc(-c3ccccn3)nc3nncn23)cc1	Mycobacterium tuberculosis	microbial growth	H37RV		MIC	> 100 µM
CC(C)C(=O)OCc1cc2[nH]c(=S)n(Cc3cncc(C#N)c3)c(=O)c2cc1Cl	Mycobacterium tuberculosis	microbial growth	H37RV		MIC90	5.52 µM (≈ 2.37 µg/mL)
COC1CN(C(=O)c2sc3ncccc3c2N)C1	Mycobacterium tuberculosis	microbial growth	H37RV		pIC50	< 4.00
COc1ccc(CCNc2cc(-c3ccccn3)nc3cc(Br)nn23)cc1	Mycobacterium tuberculosis	microbial growth	H37RV		MIC	23 µM (≈ 9.76 µg/mL)
CCN(CC)C(=O)c1sc2ncccc2c1N	HepG2	cell growth or viability		72 h	pIC50	< 4.00
N=C(CC(O)c1cc2c(F)cc(F)cc2c2cc(C(F)(F)F)ccc12)Nc1cccc(F)c1 (stereo not shown)	HepG2	cell growth or viability, neutral red		24 h	pIC50	4.94
O=c1[nH]c2cc(CO)c(Cl)cc2c(=O)n1Cc1cncnc1	Mycobacterium tuberculosis	microbial growth	H37RV		MIC90	34.5 µM (≈ 11 µg/mL)
N=C(CC(O)c1cc2c(F)cc(F)cc2c2cc(C(F)(F)F)ccc12)NCc1ccc(F)cc1 (stereo not shown)	HepG2	cell growth or viability, neutral red		24 h	pIC50	5.14
Nc1c(C(=O)N2CCCC2)sc2nc(-c3ccc4c(c3)OCO4)cc(C(F)(F)F)c12	HepG2	cell growth or viability		72 h	pIC50	< 4.00
O=c1c2cc(Cl)ccc2[nH]c(=S)n1Cc1ccc(-c2cscn2)nc1	Mycobacterium tuberculosis	microbial growth	H37RV		MIC90	> 100 µM
Cc1nnc2nc(-c3ccccn3)cc(NCCc3ccc(Cl)cc3)n12	Mycobacterium tuberculosis	microbial growth	H37RV	5 days	MIC	17 to 50 µM (≈ 6.2 to 18.2 µg/mL)
Cc1cccc(NC(=O)c2sc3nc(-c4ccco4)cc(C(F)(F)F)c3c2N)c1C	HepG2	cell growth or viability		72 h	pIC50	< 4.00
O=C(Nc1ccc(Cl)cc1)Nc1cccc(-c2cn(Cc3ccc(Br)cc3)nn2)c1	Huh-7	cell growth or viability, CCK-8		50 µM, 72 h	viability	13.1%
COCC(=O)OCc1cc2[nH]c(=S)n(Cc3cccnc3)c(=O)c2cc1Cl	Mycobacterium tuberculosis	microbial growth	H37RV		MIC90	2.36 µM (≈ 0.958 µg/mL)
COCCNC(=O)c1sc2nc(-c3ccc(OC)cc3)cc(C(F)(F)F)c2c1N	HepG2	cell growth or viability		72 h	pIC50	< 4.00
N#Cc1ccc(Cn2c(=S)[nH]c3ccc(Cl)cc3c2=O)cn1	Mycobacterium tuberculosis	microbial growth	H37RV		MIC90	> 100 µM
Cc1ccc(CCNc2cc(-c3ccccn3)nc3cc(Br)nn23)cc1	Mycobacterium tuberculosis	microbial growth	H37RV		MIC	25 µM (≈ 10.2 µg/mL)
COc1ccc(-c2cc(C(F)(F)F)c3c(N)c(C(=O)NC45CC6CC(CC(C6)C4)C5)sc3n2)cc1	HepG2	cell growth or viability		72 h	pIC50	< 4.00
O=c1c2ccccc2[se]n1-c1ccccc1	Trypanosoma cruzi	parasite growth	Vero	72 h, intracellular, amastigote	pEC50	5.43
COCCC(c1cccnc1)n1c(=S)[nH]c2ccc(Cl)cc2c1=O (stereo not shown)	Mycobacterium tuberculosis	microbial growth	H37RV		MIC90	> 100 µM
N=C(CC(O)c1cc2c(F)cc(F)cc2c2cc(C(F)(F)F)ccc12)Nc1ccc(Br)c(F)c1 (stereo not shown)	HepG2	cell growth or viability, neutral red		24 h	pIC50	4.55
CCC(NC(=O)c1sc2nc(-c3ccc(OC)cc3)cc(C(F)(F)F)c2c1N)c1ccccc1 (stereo not shown)	HepG2	cell growth or viability		72 h	pIC50	< 4.00
